Most compounds without a hit are left out; they make up all but 1.3% or so of the library.
Wee1 degr inh = Wee1 degradation inhibitors, primary screen, cell-based, HeLa, Wee1K328M-luciferase, luminescence; reporter increase, % at 5 µM; AID 1321, 2008; 220,000 compounds, 1.2% hits; HeLa Luc-Wee1K328M stability; 100% = proteasome inhibitor MG132 effect;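 active means activation above the mean of all tested compounds plus 3 SD, set per screening run, cut at about 8.8% in these data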;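 further: cells exposed to compound for 20 h before luminescence read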
Target sequence (P30291 whole entry K328M): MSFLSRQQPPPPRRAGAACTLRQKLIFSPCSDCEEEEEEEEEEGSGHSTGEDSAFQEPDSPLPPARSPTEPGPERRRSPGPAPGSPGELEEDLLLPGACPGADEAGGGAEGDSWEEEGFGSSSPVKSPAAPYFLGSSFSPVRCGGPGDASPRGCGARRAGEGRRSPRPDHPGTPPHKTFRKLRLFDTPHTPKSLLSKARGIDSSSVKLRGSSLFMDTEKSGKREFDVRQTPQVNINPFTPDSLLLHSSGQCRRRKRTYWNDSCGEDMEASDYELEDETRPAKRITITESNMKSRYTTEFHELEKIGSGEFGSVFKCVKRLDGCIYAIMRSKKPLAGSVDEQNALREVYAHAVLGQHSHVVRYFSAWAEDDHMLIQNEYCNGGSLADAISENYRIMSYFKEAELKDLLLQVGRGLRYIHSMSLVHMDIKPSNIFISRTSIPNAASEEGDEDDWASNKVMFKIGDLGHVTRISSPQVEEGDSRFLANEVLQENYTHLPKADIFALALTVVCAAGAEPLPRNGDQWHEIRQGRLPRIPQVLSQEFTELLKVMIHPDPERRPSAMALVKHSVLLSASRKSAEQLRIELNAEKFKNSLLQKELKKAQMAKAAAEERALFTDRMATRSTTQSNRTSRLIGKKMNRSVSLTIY
Mdm2 ligase inh = MDM2-luciferase reporter signal enhancers, primary screen, MDM2 E3 ligase inhibitor project, cell-based, luminescence, 1536-well | E3 ubiquitin-protein ligase Mdm2 (Homo sapiens), Q00987 | cell-based MDM2 ubiquitination luciferase reporter, 2 h; 0 = plate control, 100 = twice control, blank-subtracted | signal enhancement, % at 5 µM | 210,000 compounds, 0.11% hits | AID 1230, 2008;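 active means signal enhancement of 30% or more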;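 further: luminescence tracks abundance of the self-degrading MDM2-luciferase fusion protein; higher signal means inhibition of MDM2 E3 ligase activity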
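Buffer or medium: Cells held in DMEM | Assay system: Stable mammalian line carrying autodegrading MDM2–luciferase fusion reporter | Quantity: 2000 cells/well | Times: 4 h settle plus 2 h compound, 37 °C | Doses: One concentration, 5 µM, with 0.2% DMSO | Technique: Luminescence with SteadyLite reagent, 15 min at room temperature | Benchmarks: Plate controls and plate blanks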
Hsp70 act = Hsp70 transcriptional activators, primary screen, cell-based, HeLa, Hsp70 promoter luciferase, luminescence, 10 µM; 200,000 compounds, 0.04% hits; HeLa Hsp70 promoter luciferase reporter; scaled: vehicle 0, proteasome-inhibitor control 100%; AID 1203, 2008; activation, % at 10 µM;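 active means activation above the mean across all tested compounds plus 3 SD, cutoff set per campaign, cut at about 5.5% in these data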
Pf gametocyte = late stage P. falciparum gametocyte viability inhibitors, primary screen, ATP luminescence, HTS; P. falciparum stage V gametocytes, 24 h; inhibition, % at 10.9 µM; 150,000 compounds, 0.065% hits; AID 743093, 2013;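 active means inhibition above the mean plus 3 SD of compounds within the control limits, set per campaign, cut at about 38% in these data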
Wee1 degr conf = Wee1 degradation inhibitors, confirmation, cell-based, HeLa, Wee1K328M-luciferase, luminescence, triplicate; HeLa Luc-Wee1K328M degradation; vehicle 0%, proteasome-blocked wells 100%; 1,100 compounds, 4% hits; shares compounds with Wee1 degr inh; activation, % at 5 µM; in the data active means activation above about 8.9%
Large screens that a line does not name were inactive (follow-up assays come after a bar, where shown).

O=C(O)Cc1ccc(NC(=O)CCN2C(=O)c3ccc([N+](=O)[O-])cc3C2=O)cc1	Wee1 degr inh 15 | Wee1 degr conf inactive
CCOC(=O)Cn1c(C)nc2ccccc21	none
O=C(Nc1ccccc1)c1cc([N+](=O)[O-])ccc1Cl	none (no result: Wee1 degr inh, Hsp70 act, Pf gametocyte)
COc1cc(C=C2C(=O)OC(C)(C)OC2=O)ccc1OCC(=O)Nc1ccccc1	Wee1 degr inh 15 | Wee1 degr conf inactive
CCS(=O)(=O)Nc1ccc(-c2nc3cccnc3s2)cc1	none (no result: Pf gametocyte)
S=c1[nH]nc(-c2cccs2)n1/N=C/c1c(Cl)cccc1Cl	none
O=C(Nc1ccc(N2CCCCC2)cc1)c1ccc(F)cc1	Wee1 degr inh 11 | Wee1 degr conf inactive
Cc1ccc(CN2CCNC(=O)C2CC(=O)N2CCN(c3ncccn3)CC2)o1 (centres undefined)	none
COc1ccc2c(=O)c(-c3ccccc3)coc2c1	Wee1 degr inh 9.9 (no result: Pf gametocyte) | Wee1 degr conf inactive
Cc1ccc(S(=O)(=O)N(C)CCCC(=O)NC(C)(C)C)cc1	Wee1 degr inh 12 | Wee1 degr conf inactive
COc1ccc(NC(=O)CN(c2ccc(F)cc2)S(=O)(=O)c2ccccc2)c(OC)c1	none (no result: Wee1 degr inh, Mdm2 ligase inh, Hsp70 act)
Cc1ccc(C(=O)Nc2ccc(C(=O)NCC3CCCO3)cc2)cc1 (centres undefined)	none (no result: Wee1 degr inh, Mdm2 ligase inh, Hsp70 act)
Cc1ccc(C(c2sc3nc(C)nn3c2O)N2CCN(CCO)CC2)cc1 (centres undefined)	none (no result: Wee1 degr inh, Hsp70 act, Pf gametocyte)
CC(C)(C)Sc1ccccc1S(=O)(=O)C(C)(C)C	Wee1 degr inh 13 (no result: Hsp70 act) | Wee1 degr conf inactive
Cc1ccc(Cl)cc1-n1c(=O)cc(N2CCN(C(=O)c3ccco3)CC2)[nH]c1=O	Wee1 degr inh 14 | Wee1 degr conf inactive
CCc1sc(C(=O)NCCCn2ccnc2)cc1Br	none (no result: Wee1 degr inh, Mdm2 ligase inh, Hsp70 act)
C#CCNC(=O)C1CCN(c2cc(C)nc(-c3ccccc3)n2)CC1	Wee1 degr inh 12 | Wee1 degr conf inactive
CC(C)(C)c1ccc(OCC(=O)Nc2ccncc2)cc1	none (no result: Wee1 degr inh, Mdm2 ligase inh, Hsp70 act)
CC(C)c1nnc(NC(=O)c2ccc3c(c2)OCO3)s1	none
CCOC(=O)C(Cc1ccccc1)NC(=O)Cn1nnc(-c2ccc(SC)cc2)n1 (centres undefined)	Wee1 degr inh 13 (no result: Pf gametocyte) | Wee1 degr conf inactive
COc1cc([N+](=O)[O-])ccc1NC(=O)CSc1nc2ccccc2n1-c1ccccc1	none
CC[C@H](C)Cc1cn([C@@H](CCCCNC(=O)OC(C)(C)C)C(=O)NCCCCCCCCCCC(=O)N2CCN(C(=O)OC(C)(C)C)CC2)nn1	none (no result: Wee1 degr inh, Mdm2 ligase inh, Hsp70 act)
COc1cccc2sc(Nc3nnc(-c4ccccc4Cl)o3)nc12	none (no result: Pf gametocyte)
CCOC(=O)c1c(C)n(CCNC(C)=O)c2ccc(O)cc12	none (no result: Pf gametocyte)
COC(=O)c1ccc(NC(=O)C(=O)N2CCN(C(=S)NCCc3ccccc3)CC2)cc1	none (no result: Pf gametocyte)
Cc1cc(C(=O)CN2C(=O)NC3(CCCC3)C2=O)c(C)n1-c1ccc2c(c1)OCO2	none (no result: Pf gametocyte)
CC1CCC2C(=O)N(c3ccc(C(=O)Oc4cccc5cccnc45)cc3)C(=O)C2C1 (centres undefined)	none
O=C(NCc1cccs1)c1cccc(Nc2nc3ccc(Br)cc3[nH]2)c1	Wee1 degr inh 15 | Wee1 degr conf inactive
COc1ccccc1NC(=O)NC(N)=O	none
COC(=O)/C=C/c1ccc(OC(=O)OC)c(OC(=O)OC)c1	Wee1 degr inh 12 | Wee1 degr conf inactive
Cc1cc(O)c(NC(=O)c2cc([N+](=O)[O-])ccc2Cl)cc1C	Wee1 degr inh 45 | Wee1 degr conf inactive
CCOC(=O)Cn1c(=NC(=O)CSC(C)=O)sc2ccccc21	Wee1 degr inh 16 (no result: Pf gametocyte) | Wee1 degr conf inactive
CCn1c(CSc2nc3ccccc3s2)nnc1SCC(N)=O	Wee1 degr inh 16 (no result: Pf gametocyte) | Wee1 degr conf inactive
CC(NC(=S)NCCc1ccccc1)C(c1cccs1)N1CCN(C)CC1 (centres undefined)	none (no result: Mdm2 ligase inh, Pf gametocyte)
CNC(=O)CN(Cc1ccccc1)S(=O)(=O)c1ccc(Cl)cc1	none (no result: Wee1 degr inh, Mdm2 ligase inh, Hsp70 act)
COc1cc(C(=O)NCC(=O)OCC(=O)c2ccc[nH]2)cc(OC)c1OC	Wee1 degr inh 14 (no result: Pf gametocyte) | Wee1 degr conf inactive
CC(C)CN1CCCC(N2CCN(c3cccc(Cl)c3)CC2)C1 (centres undefined)	none (no result: Wee1 degr inh, Mdm2 ligase inh, Hsp70 act)
O=S(=O)(c1ccc(Cl)s1)N1CCc2ccccc2C1	none
Cc1ccc(/C=C/C(=O)OCc2nc(N)nc(Nc3ccccc3C)n2)o1	Wee1 degr inh 13 | Wee1 degr conf inactive
NNS(=O)(=O)c1ccc(N2CCCC2=O)c([N+](=O)[O-])c1	none
COc1ccc(C2=NCCn3nc4cc(OC)ccc4c32)cc1	none (no result: Wee1 degr inh, Mdm2 ligase inh, Hsp70 act)
O=C(CC1C(=O)NCCN1Cc1ccc(-c2ccccc2)cc1)NCC1CC1 (centres undefined)	none (no result: Pf gametocyte)
CC(C)n1c(NCCO)nc2ccccc21	Wee1 degr inh 11 | Wee1 degr conf inactive
O=C(NC(=S)Nc1ccc2c(c1)OCCO2)c1cccc2ccccc12	Wee1 degr inh 12 | Wee1 degr conf inactive
Cc1nn2c(-c3ccccn3)ccnc2c1Br	none
CC(C)CCN1CCN(Cc2ccc(C#CC(C)(C)O)s2)CC1CCO (centres undefined)	Wee1 degr inh 11 | Wee1 degr conf inactive
O=C(Nc1cccc(Cl)c1)Nc1ccc(Br)cc1F	Wee1 degr inh 13 | Wee1 degr conf inactive
C/C(=N/NC(=O)c1ccc(C(C)(C)C)cc1)c1ccccn1	none (no result: Wee1 degr inh, Mdm2 ligase inh, Hsp70 act)
COc1ccc(/C=N/NC(=O)c2ccc3ccccc3c2)cc1OS(=O)(=O)c1ccc(NC(C)=O)cc1	Wee1 degr inh 14 (no result: Pf gametocyte) | Wee1 degr conf 13
Cc1nc(NC(N)=S)sc1C(=O)Nc1ccccc1	none
O=C(Nc1ccccc1)Nc1cc(OCC(F)(F)F)cc(OCC(F)(F)F)c1	Wee1 degr inh 14 (no result: Pf gametocyte) | Wee1 degr conf inactive
O=C(O)c1ccc(/C=N/Nc2ccc(C(F)(F)F)cn2)cc1	Wee1 degr inh 13 | Wee1 degr conf inactive
Cc1ccc2[nH]c(C(=O)NN=C3CCCCC3)c(-c3ccccc3)c2c1	Wee1 degr inh 16 | Wee1 degr conf inactive
Cc1cc(C)c2c(N)c(C(=O)C(C)(C)C)sc2n1	Wee1 degr inh 13 | Wee1 degr conf inactive
Cc1ccc(-c2cc(C(=O)N/N=C/c3c(C)nn(-c4ccccc4)c3C)[nH]n2)cc1	none
CCN1CCN(C(c2cccs2)C(C)NS(=O)(=O)c2ccc(C)cc2)CC1 (centres undefined)	none
COc1ccc2cc(C3CC(c4ccco4)=NN3S(=O)(=O)c3ccccc3)c(Cl)nc2c1 (centres undefined)	Wee1 degr inh 16 | Wee1 degr conf inactive
CC1(C)c2ccccc2-n2c1cc1oc(=O)cc(O)c1c2=O	Wee1 degr inh 15 (no result: Hsp70 act) | Wee1 degr conf inactive
Cc1ccc2cc3c(N)c(C(=O)Nc4c(C)[nH]c(=O)[nH]c4=O)sc3nc2c1	Wee1 degr inh 12 | Wee1 degr conf inactive
COC(=O)c1ccc(COC(=O)CNC(=O)CNC(=O)c2ccc(OC)cc2)cc1	none (no result: Wee1 degr inh, Mdm2 ligase inh, Hsp70 act)
O=C(O)CNC(=O)c1ccc(N2CCOCC2)cc1[N+](=O)[O-]	none (no result: Pf gametocyte)
CCC(C)N(C(=O)COC(=O)CNC(=O)c1ccccc1F)C1CCS(=O)(=O)C1 (centres undefined)	Wee1 degr inh 15 | Wee1 degr conf inactive
O=[N+]([O-])c1ccc(Nc2nccc(Cl)n2)cc1	none (no result: Wee1 degr inh, Mdm2 ligase inh, Hsp70 act)
CCN(CC)CCn1c(NC(=O)c2ccc(C(F)(F)F)cc2)nc2ccccc21	Wee1 degr inh 13 | Wee1 degr conf inactive
COc1ccc([N+](=O)[O-])cc1N(CC(=O)N1CCN(Cc2ccccc2)CC1)S(C)(=O)=O	none (no result: Wee1 degr inh, Mdm2 ligase inh, Hsp70 act)
